Assay results reported in ChEMBL document CHEMBL1221284, “Development of 2-pyrrolidinyl-N-methyl pyrimidones as potent and orally bioavailable HIV integrase inhibitors” (Bioorg Med Chem Lett, 2010).
pIC50: −log10 of the molar value.

Tests used:
[1] = AUC in rat at 3 mg/kg, po and 3 mg/kg, iv; format: ADME, organism-based; settings: plasma
Procedure, shortened: (§1)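 The iv dose was given in DMSO/PEG400/H2O (20–40–40%) and the oral dose in 1% methylcellulose. Terminal-phase plasma half-life was taken from the iv administration and AUC from the oral administration.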

[2] = system: Human immunodeficiency virus 1; assay: Antiviral activity against HIV1 3B infected in human MT4 cells assessed as inhibition of viral infections in presence of 10% fetal bovine serum; format: functional; settings: Human immunodeficiency virus 1, 3B, read-out: CIC95
Procedure, shortened: (§2)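 Spread assay measuring inhibition of HIV-1 IIIb infection spread in MT-4 T-lymphoid cell culture. The medium held 10% fetal bovine serum for line 3 and 50% normal human serum for line 4. The readout is the 95% inhibitory concentration (CIC95).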

[3] = Terminal phase half life in rat at 3 mg/kg, po and 3 mg/kg, iv; format: ADME, organism-based; settings: in vivo, read-out: beta t1/2 (converted); procedure, shortened: as §1
[4] = system: Human immunodeficiency virus 1; assay: Antiviral activity against HIV1 3B infected in human MT4 cells assessed as inhibition of viral infections in presence of 50 % normal human serum; format: functional; settings: Human immunodeficiency virus 1, 3B, read-out: CIC95; procedure, shortened: as §2
[5] = Plasma clearance in rat at 3 mg/kg, po and 3 mg/kg, iv; format: ADME, organism-based; procedure, shortened: as §1
[6] = molecular target: Human immunodeficiency virus type 1 integrase (Human immunodeficiency virus 1, UniProt Q7ZJM1); assay: Inhibition of HIV 1 recombinant integrase
Human immunodeficiency virus type 1 integrase, sequence (Q7ZJM1 whole entry): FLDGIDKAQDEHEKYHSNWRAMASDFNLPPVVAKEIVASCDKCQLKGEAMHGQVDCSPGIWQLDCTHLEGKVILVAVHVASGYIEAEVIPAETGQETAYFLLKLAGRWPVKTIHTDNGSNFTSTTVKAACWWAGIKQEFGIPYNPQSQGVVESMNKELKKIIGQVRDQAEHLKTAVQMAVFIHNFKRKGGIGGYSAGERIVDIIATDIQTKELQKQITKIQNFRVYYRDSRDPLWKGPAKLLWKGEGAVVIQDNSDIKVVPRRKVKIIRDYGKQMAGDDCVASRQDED
Procedure, shortened: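 Recombinant HIV-1 integrase was pre-assembled on immobilized oligonucleotides. Inhibitor was added after assembly and washing. IC50 is the inhibitor concentration that reduces integrase activity by 50%.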

[7] = Oral bioavailability in rat at 3 mg/kg; format: ADME, organism-based; settings: in vivo; procedure, shortened: as §1
[8] = system: Human immunodeficiency virus 1; assay: Antiviral activity against HIV1 harboring integrase T66I mutant relative to wild type; format: functional
[9] = Terminal phase half life in dog at 1 mg/kg, iv and 2 mg/kg, po; settings: in vivo, read-out: beta t1/2 (converted)
[10] = organism: Homo sapiens; assay: Plasma protein binding in human; settings: read-out: PPB (converted)
[11] = system: Human immunodeficiency virus 1; assay: Antiviral activity against HIV1 harboring integrase V151I mutant relative to wild type; format: functional
[12] = system: Human immunodeficiency virus 1; assay: Antiviral activity against HIV1 harboring integrase T125K mutant relative to wild type; format: functional
[13] = AUC in dog at 1 mg/kg, iv and 2 mg/kg, po; settings: plasma
[14] = Oral bioavailability in dog at 1 mg/kg; format: ADME, organism-based, Canis lupus familiaris; settings: in vivo; procedure, shortened: as §1
[15] = system: Human immunodeficiency virus 1; assay: Antiviral activity against HIV1 harboring integrase F121Y mutant relative to wild type
[16] = system: Human immunodeficiency virus 1; assay: Antiviral activity against HIV1 harboring integrase T66I and M154I double mutant relative to wild type; format: functional
[17] = system: Human immunodeficiency virus 1; assay: Antiviral activity against HIV1 harboring integrase N155S mutant relative to wild type; format: functional
[18] = system: Human immunodeficiency virus 1; assay: Antiviral activity against HIV1 harboring integrase T66I and S153Y double mutant relative to wild type; format: functional
[19] = system: Human immunodeficiency virus 1; assay: Antiviral activity against HIV1 harboring integrase T125K and […] double mutant relative to wild type; format: functional
[20] = system: Human immunodeficiency virus 1; assay: Antiviral activity against HIV1 harboring integrase T66/L74M and V151L double mutant relative to wild type; format: functional
[21] = Metabolic stability in rat liver microsomes assessed as glucuronidation rate after 1 hr in presence of UDPGA; format: ADME, Microsome
Procedure, shortened: (§3)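 Rat liver microsomes (1 mg/mL) were incubated with test compound for 1 h. The cofactor was UDPGA for glucuronidation and NADPH for oxidation. Substrate loss was measured by LC/MS/MS and expressed as % of initial remaining.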

[22] = Metabolic stability in rat liver microsomes assessed as oxidation rate after 1 hr in presence of NADPH; format: ADME, Microsome; procedure, shortened: as §3
[23] = Plasma protein binding in rat; format: ADME, cell-free; settings: read-out: PPB (converted)

Row | SMILES | AUC [1] [µM·h] | half-life [3] [h] | clearance [5] [mL/min/kg] | pIC50 [6] | bioavailability [7] [%] | IC95 [2] [nM] | IC95 [4] [nM] | also measured
1 | CC(=O)N1C[C@@H](F)C[C@H]1c1nc(C(=O)NCc2ccc(F)c(C)c2)c(O)c(=O)n1C | 0.5 | 1.4 | 39 | 7.57 | 17 | 16 | 31 | –
2 | CC(=O)N1C[C@@H](F)C[C@H]1c1nc(C(=O)NCc2ccc(C)c(Cl)c2)c(O)c(=O)n1C | 3.7 | 3 | 29 | 7.49 | 94 | 5 | 46 | Ratio IC50 [8]: 1; half-life [9]: 1.2 h; fraction unbound [10]: 0.022; Ratio IC50 [11]: 1; Ratio IC50 [12]: 1; AUC [13]: 6.4 µM·h; bioavailability [14]: 80%; Ratio IC50 [15]: 1.5; Ratio IC50 [16]: 0.8; Ratio IC50 [17]: 8; Ratio IC50 [18]: 0.8; Ratio IC50 [19]: 3.5; Ratio IC50 [20]: 2.5
3 | COC(=O)N1C[C@@H](F)C[C@H]1c1nc(C(=O)NCc2ccc(C)c(Cl)c2)c(O)c(=O)n1C | 1.2 | 7.4 | 9.9 | 7.70 | 10 | 16 | 63 | –
4 | Cn1c([C@@H]2C[C@H](F)CN2C2CC2)nc(C(=O)NCc2ccc(F)cc2)c(O)c1=O | – | – | – | 7.70 | – | 63 | 250 | –
5 | CC(=O)N1C[C@@H](F)C[C@H]1c1nc(C(=O)NCc2ccc(F)cc2)c(O)c(=O)n1C | 1.2 | 0.3 | 64 | 7.82 | 31 | 14 | 17 | remaining at 1 h [21]: 43%; fraction unbound [10]: 0.21; Ratio IC50 [16]: 2; Ratio IC50 [17]: 15; remaining at 1 h [22]: 40%; Ratio IC50 [18]: 5; fraction unbound [23]: 0.37; Ratio IC50 [19]: 15; Ratio IC50 [20]: 10
6 | CN(C)C(=O)C(=O)N1C[C@@H](F)C[C@H]1c1nc(C(=O)NCc2ccc(F)cc2)c(O)c(=O)n1C | 0.2 | 1.6 | 138 | 7.68 | 19 | 16 | 16 | –
7 | CC(=O)N1C[C@@H](F)C[C@H]1c1nc(C(=O)NCc2ccc(F)c(Cl)c2)c(O)c(=O)n1C | 0.5 | 0.7 | 43 | 7.62 | 20 | 3 | 17 | Ratio IC50 [8]: 2; half-life [9]: 7.1 h; Ratio IC50 [11]: 1; Ratio IC50 [12]: 1; AUC [13]: 2.8 µM·h; bioavailability [14]: 34%; Ratio IC50 [15]: 4; Ratio IC50 [16]: 3; Ratio IC50 [17]: 31; Ratio IC50 [18]: 3; Ratio IC50 [19]: 17; Ratio IC50 [20]: 31
8 | CN1C[C@@H](F)C[C@H]1c1nc(C(=O)NCc2ccc(F)cc2)c(O)c(=O)n1C | 4.5 | – | 21 | 7.64 | – | 63 | 125 | half-life [9]: 3.7 h; AUC [13]: 23.1 µM·h; bioavailability [14]: 116%

More lines, main results first:

Row | AUC [1] [µM·h] | half-life [3] [h] | clearance [5] [mL/min/kg] | pIC50 [6] | bioavailability [7] [%] | SMILES | IC95 [2] [nM] | IC95 [4] [nM] | also measured
9 | 1.3 | 1.5 | 21 | 7.72 | 25 | COC(=O)N1C[C@@H](F)C[C@H]1c1nc(C(=O)NCc2ccc(F)c(Cl)c2)c(O)c(=O)n1C | 16 | 31 | –
10 | – | – | – | 8.00 | – | Cn1c([C@@H]2C[C@H](F)CN2Cc2ccon2)nc(C(=O)NCc2ccc(F)cc2)c(O)c1=O | 156 | 625 | –
11 | 1.2 | 0.6 | 46 | 8.00 | 44 | COC(=O)N1C[C@@H](F)C[C@H]1c1nc(C(=O)NCc2ccc(F)cc2)c(O)c(=O)n1C | 31 | 63 | –
12 | – | – | – | 8.00 | – | CN(C)C(=O)N1C[C@@H](F)C[C@H]1c1nc(C(=O)NCc2ccc(F)cc2)c(O)c(=O)n1C | 125 | 125 | –
13 | – | – | – | 7.82 | – | Cn1c([C@@H]2C[C@H](F)CN2S(C)(=O)=O)nc(C(=O)NCc2ccc(F)cc2)c(O)c1=O | 31 | 125 | –
14 | – | – | 64 | 8.05 | 16 | CN(C)S(=O)(=O)N1C[C@@H](F)C[C@H]1c1nc(C(=O)NCc2ccc(F)cc2)c(O)c(=O)n1C | 31 | 125 | –
15 | 2.3 | 0.2 | 77 | 8.00 | 18 | Cn1c([C@@H]2C[C@H](F)CN2C(=O)c2cnccn2)nc(C(=O)NCc2ccc(F)cc2)c(O)c1=O | 16 | 16 | –
